Bioassay records as filed in PubChem BioAssay.
Most compounds without a hit are left out; they make up all but 1.1% or so of the library.
Avidin fluor – avidin bead compound fluorescence profile; AID 1775; hit rate 0.38% among 220,000; Avidin beads, compound fluorescence 488/530 nm, flow cytometry; hits give high values; fluorescence (KMESF) at 10 µM; in the data active = fluorescence above about 47
Arr AP2 block – blocks beta-arrestin peptide binding to AP2 adaptin; FITC-arrestin peptide / GST-AP2 beads, flow cytometry; AP2 beta2 appendage carries R879A mutation; inhibition, % at 10 µM; hit rate 0.31% among 340,000; AID 504490;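 active = inhibition above a set limit, near 3 SD of compounds lacking own fluorescence, cut at about 54% in these data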
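test system = AP2 appendage R879A on GSH beads | buffer or medium = PBS plus Tween 20 (0.05%) and BSA (0.1%) | incubation = 12 min plus 1 h, RT | detection = bead flow cytometry, FITC channel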
GSH fluor – GSH bead compound fluorescence profile | GSH beads flow cytometry, compound fluorescence 488/530 nm; hits give high values | fluorescence (KMESF) at 10 µM | hit rate 0.25% among 190,000; in the data active = fluorescence above about 89;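 note: glutathione beads carrying GST-tagged Bcl family fusion proteins plus one bare bead set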
Pemphigus Ab inh – inhibitors of pemphigus antibody binding to human desmoglein-3; DSG3-coupled beads, scFv-anti-DSG3-GFP binding, flow cytometry; hits give low values; AID 588358; hit rate 0.48% among 310,000; binding (percent of control), % at 10 µM;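 active = binding more than 3 SD below its plate's average and above zero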;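 note: hits lower antibody fragment binding to DSG3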
Target sequence (P32926 whole entry, looked up, the tested form may be a part): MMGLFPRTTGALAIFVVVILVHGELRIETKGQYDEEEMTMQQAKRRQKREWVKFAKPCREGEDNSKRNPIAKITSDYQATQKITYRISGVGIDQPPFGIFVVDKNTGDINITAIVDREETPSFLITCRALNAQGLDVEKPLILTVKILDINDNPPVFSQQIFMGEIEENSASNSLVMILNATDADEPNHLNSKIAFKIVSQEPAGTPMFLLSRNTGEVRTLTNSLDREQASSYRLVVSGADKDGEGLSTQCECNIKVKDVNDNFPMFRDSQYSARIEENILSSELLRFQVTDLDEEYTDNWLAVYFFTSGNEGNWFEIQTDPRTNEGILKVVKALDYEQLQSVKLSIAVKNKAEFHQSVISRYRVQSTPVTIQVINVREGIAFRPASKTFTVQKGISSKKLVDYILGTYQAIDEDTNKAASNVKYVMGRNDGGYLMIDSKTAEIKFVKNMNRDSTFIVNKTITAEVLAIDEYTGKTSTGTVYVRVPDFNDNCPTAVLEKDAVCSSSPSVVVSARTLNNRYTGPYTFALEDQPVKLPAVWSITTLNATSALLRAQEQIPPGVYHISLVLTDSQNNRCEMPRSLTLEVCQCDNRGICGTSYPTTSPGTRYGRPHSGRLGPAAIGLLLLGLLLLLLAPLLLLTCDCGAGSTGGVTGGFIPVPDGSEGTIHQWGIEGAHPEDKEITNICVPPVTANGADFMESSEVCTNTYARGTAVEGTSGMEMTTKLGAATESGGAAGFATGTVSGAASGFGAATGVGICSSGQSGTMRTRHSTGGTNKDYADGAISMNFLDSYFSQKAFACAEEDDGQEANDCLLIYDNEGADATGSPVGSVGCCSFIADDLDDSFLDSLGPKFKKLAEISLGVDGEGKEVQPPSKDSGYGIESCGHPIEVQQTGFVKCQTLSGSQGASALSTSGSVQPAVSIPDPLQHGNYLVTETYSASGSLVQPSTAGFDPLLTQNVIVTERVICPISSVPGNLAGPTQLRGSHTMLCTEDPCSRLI
Of the large screens only hits and unclear results are named; the others gave an inactive call.

CCCc1nnc(NC(=O)c2ccncc2)s1	GSH fluor 239
O=C(Nc1ccc(F)cc1)N(CCCN1CCOCC1)Cc1cc2cc3c(cc2[nH]c1=O)OCCO3	none
Cc1cc(C)c(C(=O)Cn2nc(C)c([N+](=O)[O-])c2C)cc1C	none
O=C1CNC(=S)N1CCOc1ccccc1	none (no result: GSH fluor)
CCN(CC)C(=O)c1ccc(CS(=O)(=O)Cc2ccccc2)cc1	none (no result: Avidin fluor, GSH fluor)
O=C(Nc1cc(C(F)(F)F)ccc1N1CCOCC1)c1cccc(S(=O)(=O)N2CCOCC2)c1	none (no result: Avidin fluor, Arr AP2 block, GSH fluor)
Nc1cc(=O)[nH]c(SCc2ccc(Cl)cc2)n1	Avidin fluor 50 (no result: Pemphigus Ab inh)
O=C(O)CCCC(=O)Nc1cccc2cccnc12	Avidin fluor 89
Cc1cc(-c2csc(N)n2)c(C)n1C	Pemphigus Ab inh 73
O=C(NCCN1CCOCC1)c1cc2sccc2n1Cc1ccc(Cl)cc1	Avidin fluor 52
C/C(=N\N=C(N)N)c1ccc(Cl)c(Cl)c1	none
Nc1nn(-c2ccccc2)c(N)c1N=Nc1ccccc1	none
COc1ccccc1N1CCN(c2cc(=O)n(Cc3ccc(F)cc3)c(=O)[nH]2)CC1	Pemphigus Ab inh 69
COCC(C)n1c(C)cc(C(=O)COC(=O)c2cccn2C)c1C (stereo not given)	none (no result: Avidin fluor, GSH fluor)
O=C1c2ccccc2-c2onc3ccc(N4CCCC4)c1c23	Pemphigus Ab inh 46.7
CCc1cc2ccc(C)cc2nc1SCC(=O)Nc1cc(C)on1	none
O=C(COC(=O)c1cccc(S(=O)(=O)N2CCc3ccccc3C2)c1)NCc1ccco1	GSH fluor 256
Cc1cc(-c2nn(-c3ccccc3F)cc2CN2CCN(c3ccccn3)CC2)c(C)s1	none
CN1CCN(Cc2nc3ccccc3c(=O)n2Cc2nc(-c3ccc([N+](=O)[O-])cc3)cs2)CC1	Pemphigus Ab inh -160
NC(=O)C1(Nc2ccc(-c3ccc(Cl)cc3)cc2)CCCC1	Pemphigus Ab inh 54.2 (no result: Avidin fluor, GSH fluor)
CC(=O)Nc1ccc(-n2nnnc2SCC(=O)NC2CCCC2)cc1	none (no result: Avidin fluor, GSH fluor)
CC(C)Cn1c(SCC(=O)Nc2ccc3[nH]c(=O)[nH]c3c2)nc2ccccc2c1=O	none (no result: Avidin fluor, GSH fluor)
CCOC(=O)CSc1nc(=O)n2ccc(C)cc2n1	none
CC(Oc1ccc(Cl)cc1Cl)c1nc(-c2ccc(NC(=O)c3ccncc3)cc2)no1 (stereo not given)	GSH fluor 97
N#C/C(=C/c1ccc(N2CCCCC2)o1)C(=O)Nc1ccc(Cl)cc1	Avidin fluor 56
COC(=O)[C@H]1C[C@@H](c2ccccc2)[C@H](C)C1(C)C	none (no result: Avidin fluor, GSH fluor)
CCCCN(C)C1=CC2=CC(=C(C#N)C#N)CCC2CC1 (stereo not given)	Avidin fluor 68 (no result: Arr AP2 block)
O=C(O)c1ccc2c3c(cccc13)C(=O)N(c1ccccc1)C2=O	Pemphigus Ab inh 16
CC(CCc1ccccc1)NC(=O)c1nnc(Cc2ccc(Cl)cc2)o1 (stereo not given)	Pemphigus Ab inh -13
COC(=O)Nc1ccc2c(c1)OCO2	GSH fluor 100
COc1ccc(N2CCN(S(=O)(=O)CCNC(=O)c3cc(=O)c4ccccc4o3)CC2)cc1	Pemphigus Ab inh -12 (no result: Avidin fluor, GSH fluor)
O=C(CSc1nc(C(F)(F)F)cc(=O)[nH]1)NCc1ccc2c(c1)OCO2	none (no result: Avidin fluor, GSH fluor)
Cc1c(C)n(Cc2ccccc2)c2ncnc(Cl)c12	none (no result: Avidin fluor, GSH fluor)
C/C(O)=c1/ccc2cccc3nc(C)nc1c23	Avidin fluor 48
CCOc1ccc(-c2nc(N)ncc2Oc2ccccc2Br)c(O)c1	Pemphigus Ab inh 23.3
O=C(CSc1nnnn1C1CCCCC1)Nc1ccc(F)cc1	none
Cc1nc2ccccc2n1CC(O)COC1CCCCC1 (stereo not given)	none
Cc1ccc(-c2csc3nc(-c4ccncc4)[nH]c(=O)c23)cc1	none (no result: GSH fluor)
C[C@H]1COC(=O)[C@@H](Cc2ccc(F)cc2)CC/C=C/C[C@H](CC(=O)N(CCO)Cc2ccccc2)C(=O)N1	none (no result: Avidin fluor, GSH fluor)
COc1ccc(C(=O)Nc2ccccc2C(=O)N(Cc2ccco2)C(C(N)=O)C(C)C)cc1 (stereo not given)	Avidin fluor 104
Cc1nn(CCC(=O)O)c(C)c1C	Avidin fluor 79
O=C(CSc1nnnn1C1CCCC1)Nc1ccc(F)cc1	Avidin fluor 89 (no result: Pemphigus Ab inh)
O=C(COC(=O)c1cc(S(=O)(=O)N2CCc3ccccc3C2)ccc1Cl)NCc1ccco1	none
Cc1ccc(NC2=Nc3ccccc3N3C2=Nc2c(c(C)nn2-c2ccccc2)C3c2ccc(O)c(O)c2)cc1 (stereo not given)	Pemphigus Ab inh 91
Cc1c(NC(=O)Nc2ccc3c(c2)OCO3)c(=O)n(-c2ccccc2)n1C	Avidin fluor 149
COc1cccc(CNC(=O)CN(C)S(=O)(=O)c2ccc(Br)s2)c1	Pemphigus Ab inh inconclusive (no result: Avidin fluor, GSH fluor)
CCc1ccc(N(CC(=O)N2CCCCCC2)S(C)(=O)=O)cc1	none (no result: Avidin fluor, GSH fluor)
O=C1/C(=C\c2ccco2)SC(=S)N1c1ccc(O)cc1	none
COc1ccc(NC(=O)CCN2CCN(S(=O)(=O)c3cc(Cl)ccc3Cl)CC2)cc1	Avidin fluor 60
NC(=O)c1c(NC(=O)c2ccccc2)sc2c1CCC2	none (no result: Avidin fluor, GSH fluor)
CCC(CC)NC(=O)c1ccc2nc[nH]c2c1	GSH fluor 262
C=C(C)c1cccc(C(C)(C)NC(=O)NCCCn2ccnc2)c1	Avidin fluor 50
C=CCN(C(=O)c1csnn1)C(C(=O)NCc1ccc(F)cc1)c1ccccc1F (stereo not given)	none (no result: Avidin fluor, GSH fluor)
O=c1[nH]c2cc([N+](=O)[O-])ccc2c2ccc([N+](=O)[O-])cc12	none (no result: Avidin fluor, GSH fluor)
O=c1[nH]cc(COCC(F)CCl)c(=O)[nH]1 (stereo not given)	Pemphigus Ab inh 72.4 (no result: GSH fluor)
Cc1cc(C(=O)C(C)Sc2cccc[n+]2[O-])c(C)n1-c1ccc(Cl)cc1 (stereo not given)	none
O=C(O)c1ccccc1NS(=O)(=O)c1cccc(C(F)(F)F)c1	none
O=C(NC1CCSc2ccccc21)c1ccc(C(F)(F)F)cc1 (stereo not given)	none (no result: Avidin fluor, GSH fluor)
O=Cc1c[nH]c2ncccc12	none (no result: GSH fluor)
CCN(c1ccc(OCC(=O)OCC(=O)c2c(N)n(C)c(=O)n(C)c2=O)cc1)S(=O)(=O)c1ccccc1	none
Cc1ccc(-c2nn3c(C)nnc3c3ccccc23)cc1S(=O)(=O)NC(C)(C)CO	none
Cc1ccc(-c2cc(C(=O)Nc3c(C)n(C)n(-c4ccccc4)c3=O)[nH]n2)c(O)c1	Pemphigus Ab inh -20.7
CCCCN(C)C(=O)C1CCC(CNS(=O)(=O)c2ccc3c(c2)CC(C)N3C(=O)C2CC2)CC1 (stereo not given)	none (no result: Avidin fluor, GSH fluor, Pemphigus Ab inh)
Nc1ccc(C(O)(C(F)(F)F)C(F)(F)F)cc1	none
COc1ccc(C(=O)NN=C(Cc2ccccc2)Cc2ccccc2)cc1OC	Pemphigus Ab inh 0.8
CCOC(=O)C1=C(C)OC(N)=C(C(=O)OCC)C1c1cccnc1 (stereo not given)	none
CN(C)CCCn1c2c3ccccc3ccc2c2oc(=O)c3ccccc3c21	Pemphigus Ab inh 70 (no result: Avidin fluor, GSH fluor)
